In ChEMBL document CHEMBL5247578, “Effective synthesis of benzimidazoles-imidazo[1,2-a]pyrazine conjugates: A comparative study of mono-and bis-benzimidazoles for antitumor activity” (Eur J Med Chem, 2019):

Key:
Calf thymus DNA [1] = test: Binding affinity to calf thymus DNA assessed as quenching constant at temperature of 298 K by fluorescence spectroscopic method; format: nucleic-acid assay; details: Bos taurus
Calf thymus DNA [2] = test: Binding affinity to calf thymus DNA assessed as DNA intercalation by measuring Stem-Volmer quenching constant at temperature of 298 K by fluorescence spectroscopic method; format: nucleic-acid assay; details: Bos taurus
UACC-62 [3] = test: Antiproliferative activity against human UACC-62 cells assessed as cell growth at 0.00000001 M incubated for 48 hrs by SRB assay relative to control; format: functional; details: dose 10 nM, read-out: Activity
RPMI-8226 [4] = test: Antiproliferative activity against human RPMI-8226 cells assessed as cell growth at 0.00000001 M incubated for 48 hrs by SRB assay relative to control; format: functional; details: dose 10 nM, read-out: Activity
NCI-H460 = test: Antiproliferative activity against human NCI-H460 cells assessed as cell growth at 0.00000001 M incubated for 48 hrs by SRB assay relative to control; format: functional; details: dose 10 nM, read-out: Activity
U-251 = test: Antiproliferative activity against human U-251 cells assessed as cell growth at 0.00000001 M incubated for 48 hrs by SRB assay relative to control; format: functional; details: dose 10 nM, read-out: Activity
CAKI-1 = test: Antiproliferative activity against human CAKI-1 cells assessed as cell growth inhibition by measuring lethal concentration incubated for 48 hrs by sulforhodamine B assay; format: functional; details: read-out: LC50 (the source's name)
NCI-H522 = test: Antiproliferative activity against human NCI-H522 cells assessed as cell growth inhibition by measuring lethal concentration incubated for 48 hrs by sulforhodamine B assay; format: functional; details: read-out: LC50 (the source's name)
HOP-92 = test: Antiproliferative activity against human HOP-92 cells assessed as cell growth inhibition by measuring lethal concentration incubated for 48 hrs by sulforhodamine B assay; format: functional; details: read-out: LC50 (the source's name)
OVCAR-4 = test: Growth inhibition against human OVCAR-4 cells assessed as total growth inhibitory concentration incubated for 48 hrs by sulforhodamine B assay; format: functional
SNB-75 = test: Growth inhibition against human SNB-75 cells assessed as total growth inhibitory concentration incubated for 48 hrs by sulforhodamine B assay; format: functional
Hs-578T [5] = test: Growth inhibition against human Hs-578T cells incubated for 48 hrs by sulforhodamine B assay; format: functional
MDA-MB-231 = test: Growth inhibition against human MDA-MB-231 cells incubated for 48 hrs by sulforhodamine B assay; format: functional
SK-OV-3 = test: Growth inhibition against human SK-OV-3 cells incubated for 48 hrs by sulforhodamine B assay; format: functional
NCI/ADR-RES = test: Growth inhibition against human NCI/ADR-RES cells incubated for 48 hrs by sulforhodamine B assay; format: functional
OVCAR-8 [6] = test: Growth inhibition against human OVCAR-8 cells incubated for 48 hrs by sulforhodamine B assay; format: functional
UACC-257 [7] = test: Growth inhibition against human UACC-257 cells incubated for 48 hrs by sulforhodamine B assay; format: functional
MOLT-4 = test: Growth inhibition against human MOLT-4 cells incubated for 48 hrs by sulforhodamine B assay; format: functional
RPMI-8226 [8] = test: Antiproliferative activity against human RPMI-8226 cells assessed as cell growth at 0.0000001 M incubated for 48 hrs by SRB assay relative to control; format: functional; details: dose 100 nM, read-out: Activity
NCI-H226 = test: Antiproliferative activity against human NCI-H226 cells assessed as cell growth at 0.0000001 M incubated for 48 hrs by SRB assay relative to control; format: functional; details: dose 100 nM, read-out: Activity
HCT-15 = test: Antiproliferative activity against human HCT-15 cells assessed as cell growth at 0.0000001 M incubated for 48 hrs by SRB assay relative to control; format: functional; details: dose 100 nM, read-out: Activity
Outline: (§1)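 NCI-60 five-dose screen (10^-4 to 10^-8 M). Cells grown in RPMI 1640 with 5% FBS and 2 mM L-glutamine, plated at 5,000-40,000 cells/well and preincubated 24 h. Drug given from DMSO stock, then 48 h at 37 °C, 5% CO2. For adherent lines, cells fixed with cold TCA, SRB-stained and read at 515 nm. Percent growth taken against time-zero and untreated control.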

A498 = test: Antiproliferative activity against human A498 cells assessed as cell growth at 0.0000001 M incubated for 48 hrs by SRB assay relative to control; format: functional; details: dose 100 nM, read-out: Activity
Outline: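 NCI-60 five-dose screen over 10^-4–10^-8 M (10-fold dilutions). Cells grown in RPMI 1640 with 5% FBS and 2 mM L-glutamine, seeded at 5,000–40,000 cells/well and preincubated 24 h. Drug from DMSO stock, 48 h at 37 °C, 5% CO2. Adherent cells TCA-fixed and stained with 0.4% SRB; A515 read. Percent growth = (Ti−Tz)/(C−Tz)×100, or (Ti−Tz)/Tz×100 when Ti<Tz.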

Hs-578T [9] = test: Antiproliferative activity against human Hs-578T cells assessed as cell growth at 0.0000001 M incubated for 48 hrs by SRB assay relative to control; format: functional; details: dose 100 nM, read-out: Activity
Outline: (§2)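 NCI-60 five-dose mode, 10^-4 to 10^-8 M in 10-fold steps. RPMI 1640, 5% FBS, 2 mM L-glutamine; 24 h preincubation, then 48 h drug exposure at 37 °C. Stocks in DMSO at 400× the top concentration, diluted in medium with gentamicin. TCA fixation, SRB staining, absorbance at 515 nm. Percent growth from time-zero (Tz), control (C) and test (Ti) readings.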

HOP-62 = test: Antiproliferative activity against human HOP-62 cells assessed as cell growth at 0.000001 M incubated for 48 hrs by SRB assay relative to control; format: functional; details: read-out: Activity; outline: as §1
SF-268 [10] = test: Antiproliferative activity against human SF-268 cells assessed as cell growth at 0.000001 M incubated for 48 hrs by SRB assay relative to control; format: functional; details: read-out: Activity
UACC-62 [11] = test: Antiproliferative activity against human UACC-62 cells assessed as cell growth at 0.000001 M incubated for 48 hrs by SRB assay relative to control; format: functional; details: read-out: Activity
OVCAR-5 = test: Antiproliferative activity against human OVCAR-5 cells assessed as cell growth at 0.000001 M incubated for 48 hrs by SRB assay relative to control; format: functional; details: read-out: Activity
PC-3 = test: Antiproliferative activity against human PC-3 cells assessed as cell growth at 0.000001 M incubated for 48 hrs by SRB assay relative to control; format: functional; details: read-out: Activity
Hs-578T [12] = test: Antiproliferative activity against human Hs-578T cells assessed as cell growth at 0.000001 M incubated for 48 hrs by SRB assay relative to control; format: functional; details: read-out: Activity; outline: as §2
SF-268 [13] = test: Antiproliferative activity against human SF-268 cells assessed as cell growth at 0.00001 M incubated for 48 hrs by SRB assay relative to control; format: functional; details: read-out: Activity
OVCAR-8 [14] = test: Antiproliferative activity against human OVCAR-8 cells assessed as cell growth at 0.00001 M incubated for 48 hrs by SRB assay relative to control; format: functional; details: read-out: Activity
SF-295 = test: Antiproliferative activity against human SF-295 cells assessed as cell growth at 0.0001 M incubated for 48 hrs by SRB assay relative to control; format: functional; details: read-out: Activity
UACC-257 [15] = test: Antiproliferative activity against human UACC-257 cells assessed as cell growth at 0.0001 M incubated for 48 hrs by SRB assay relative to control; format: functional; details: read-out: Activity
T47D = test: Antiproliferative activity against human T47D cells assessed as cell growth at 0.0001 M incubated for 48 hrs by SRB assay relative to control; format: functional; details: read-out: Activity

SMILES | Kq (Calf thymus DNA [1]) | KSV (Calf thymus DNA [2]) | growth at 0.01 µM (UACC-62 [3]) [%] | growth at 0.01 µM (RPMI-8226 [4]) [%] | growth at 0.01 µM (NCI-H460) [%] | growth at 0.01 µM (U-251) [%] | CC50 (CAKI-1) [nM] | CC50 (NCI-H522) [nM] | CC50 (HOP-92) [nM] | TGI (OVCAR-4) [nM] | TGI (SNB-75) [nM] | GI50 (Hs-578T [5]) [nM] | GI50 (MDA-MB-231) [nM] | GI50 (SK-OV-3) [nM] | GI50 (NCI/ADR-RES) [nM] | GI50 (OVCAR-8 [6]) [nM] | GI50 (UACC-257 [7]) [nM] | GI50 (MOLT-4) [nM] | growth at 0.1 µM (RPMI-8226 [8]) [%] | growth at 0.1 µM (NCI-H226) [%] | also measured
COc1ccc(-c2cn3ccnc3c(-c3ccc4ncn(C5CCCCC5)c4c3)n2)cc1 | 4.65 10^12/M/s | 4.65 10^4/M | 94 | 104 | 104 | 102 | > 100000 | > 100000 | > 100000 | > 100000 | > 100000 | 1160 | 2830 | 508 | 618 | 3160 | > 100000 | 2660 | 108 | 96 | growth at 0.1 µM (HCT-15): 99%; growth at 0.1 µM (A498): 92%; growth at 0.1 µM (Hs-578T [9]): 102%; growth at 1 µM (HOP-62): 52%; growth at 1 µM (SF-268 [10]): 65%; growth at 1 µM (UACC-62 [11]): 27%; growth at 1 µM (OVCAR-5): 75%; growth at 1 µM (PC-3): 37%; growth at 1 µM (Hs-578T [12]): 53%; growth at 10 µM (SF-268 [13]): 25%; growth at 10 µM (OVCAR-8 [14]): 8%; growth at 100 µM (SF-295): 2%; growth at 100 µM (UACC-257 [15]): 55%; growth at 100 µM (T47D): -21%
c1ccc(Cn2cnc3ccc(-c4nc(-c5ccc6c(c5)ncn6C5CCCCC5)cn5ccnc45)cc32)cc1 | 1.19 10^12/M/s | 1.19 10^4/M | 92 | 108 | 103 | 98 | > 100000 | > 100000 | 5500 | > 100000 | 2890 | 2710 | 1680 | 2530 | 1980 | 2600 | 2240 | 1670 | 113 | 103 | growth at 0.1 µM (HCT-15): 96%; growth at 0.1 µM (A498): 101%; growth at 0.1 µM (Hs-578T [9]): 104%; growth at 1 µM (HOP-62): 82%; growth at 1 µM (SF-268 [10]): 82%; growth at 1 µM (UACC-62 [11]): 87%; growth at 1 µM (OVCAR-5): 89%; growth at 1 µM (PC-3): 75%; growth at 1 µM (Hs-578T [12]): 88%; growth at 10 µM (SF-268 [13]): 2%; growth at 10 µM (OVCAR-8 [14]): -23%; growth at 100 µM (SF-295): -38%; growth at 100 µM (UACC-257 [15]): -27%; growth at 100 µM (T47D): 9%
